Compounds with a hit are over-represented: about 1.8% of the library has one in this group of screens.
ZTA DNA inh: counter-screen for EBNA-1 inhibitors: inhibitors of Epstein-Barr virus ZTA | P03206 | ZTA-DNA binding, fluorescence polarization | inhibition, % at 11 µM | 320,000 compounds, 0.15% hits; in the data active = inhibition above about 33%
proCasp3 act: procaspase-3 (human) activation; 330,000 compounds, 0.11% hits; recombinant procaspase-3 D3A, Ac-DEVD-pNA absorbance 405 nm; P42574; activation, % at 8.5 µM;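 active = activation above the mean of all tested compounds plus 3 SD, cut at about 21% in these data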;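 also: 0% = DMSO alone and 100% = DMSO wells spiked with extra 5 µM PC-3 D3A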
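assay system = Procaspase-3 D3A mutant | signal = absorbance at 405 nm, 0 and 120 min | times = 1 h preincubation plus 2 h reaction at 25 °C | repeats = single replicate | read-out = % activation between DMSO and enzyme-spiked controls | medium = Zinc-free HEPES saline buffer with Triton X-100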
Apaf-1 inh: inhibitors of human Apaf-1 apoptosome. 330,000 compounds, 0.71% hits. inhibition, % at 20 µM. O14727. AID 489030. reconstituted apoptosome caspase-3 activity, DEVD-Rh110 fluorescence; active = inhibition of at least 40% at 20 µM;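 also: plate controls were DMSO wells for no effect and DEVD-CHO caspase inhibitor wells for full effect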
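Assay system – apoptosome proteins · Medium – Hepes buffer, pH 7.5 · Also added – cytochrome c with DEVD-Rh110 · Timing – 30 min compound preincubation, 50 min activation, room temperature · Detection – Rh110 fluorescence, excitation 480 nm, emission 540 nm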
EBNA-1 inhibitor: blocks EBNA-1 binding to DNA; EBNA-1 DNA binding, fluorescence polarization; inhibition, % at 14.8 µM; 300,000 compounds, 0.34% hits; AID 1950; in the data active = inhibition above about 28%
GSTO1 counter: GSTO1 inhibition, counter-screen for RBBP9 inhibitors; P78417; recombinant GSTO1, activity-based probe fluorescence polarization; 300,000 compounds, 1.1% hits; inhibition, % at 5.96 µM;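 active = inhibition above the campaign mean inhibition plus 3 SD, cut at about 35% in these data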;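 also: 0% = GSTO1-1 with DMSO and 100% = wells lacking GSTO1-1 enzyme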
proCasp7 act: counter-screen for procaspase-3 activators: activators of human procaspase-7; recombinant procaspase-7, Ac-DEVD-pNA absorbance 405 nm; D23A/D198A/D206A triple mutant, cannot self-cleave; scale: DMSO 0, 5 µM enzyme 100; activation, % at 8.5 µM; 330,000 compounds, 0.093% hits; AID 463210;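 active = percent activation above the screen-wide mean plus 3 SD, cut at about 25% in these data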
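System: Uncleavable procaspase-7 mutant enzyme; Amount: 2 µM procaspase-7 mutant as dispensed; Schedule: 1 h compound preincubation, 2 h substrate cleavage, 25 °C; Measured by: 405 nm absorbance of p-nitroaniline; Evaluation: percent activation from buffer-corrected 0–120 min absorbance change; Control set: low DMSO alone, high DMSO plus 5 µM PC-7.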
Apaf-1 inh conf: confirmation of Apaf-1 inhibitors; inhibition, % at 20 µM; shares compounds with Apaf-1 inh; reconstituted apoptosome, caspase-3 DEVD-Rh110 fluorescence; 1,800 compounds, 25% hits;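 active = mean inhibition of at least 40% at 20 µM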;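 also: plate controls were DMSO wells for no effect and DEVD-CHO caspase inhibitor control wells for full effect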
Rh110 interf inh: interferes with Rh110 fluorescence, flagging false Apaf-1 inhibitors; shares compounds with Apaf-1 inh; Rh110 fluorescence interference, quenched caspase reaction; activation (fluorescence interference), % at 20 µM; 1,800 tested, under 10 active; AID 504615;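 active = signal rise of 40% or more at 20 µM, treated as a fluorescence artifact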
Fluor interf inh: counter-screen for Apaf-1 inhibitors: fluorescence interference, dose response; IC50, µM; 460 tested, under 10 active; AID 588538; fluorescence interference counterscreen, Apaf-1 assay format; shares compounds with Apaf-1 inh; call rule not given here
Starred values were filed as active, the others as inactive.

`NCCN1CCN(S(=O)(=O)c2ccc([N+](=O)[O-])cc2)C=C1c1ccc(Cl)cc1` gave ZTA DNA inh -9.4, proCasp3 act 1.5, Apaf-1 inh 43.2*, proCasp7 act -1.7, Apaf-1 inh conf 17.1 and Rh110 interf inh -0.5.
`Cc1ccc(NCc2ccccc2OCc2ccccc2F)cc1` gave ZTA DNA inh 3.9, proCasp3 act 3.3, Apaf-1 inh 12.0, EBNA-1 inhibitor -6.6, GSTO1 counter 7.2 and proCasp7 act 5.2.
`O=C(COc1ccc(Br)cc1)NNC(=O)c1ccc(-n2cncn2)c([N+](=O)[O-])c1` gave ZTA DNA inh -11.6, proCasp3 act 2.3, Apaf-1 inh 1.7 and proCasp7 act 0.0.
`Cc1cccc(Nc2nc(NCc3ccco3)nc(N)c2[N+](=O)[O-])c1` gave ZTA DNA inh 17.6, proCasp3 act -5.2, Apaf-1 inh 11.7, EBNA-1 inhibitor 18.2, GSTO1 counter -0.9 and proCasp7 act -2.7.
Screening O=C(Nc1ccc2nsnc2c1)N1CCCCC1 returned ZTA DNA inh -16.9, proCasp3 act 2.4, Apaf-1 inh 72.7*, EBNA-1 inhibitor -11.5, GSTO1 counter 25.2, proCasp7 act 0.0, Apaf-1 inh conf 3.3 and Rh110 interf inh -3.4.
Screening COc1ccc(C(CNC(=O)C2CC(=O)N(Cc3ccccc3)C2)N2CCCC2)cc1 (configuration not stated) returned ZTA DNA inh -17.6, proCasp3 act 5.7, Apaf-1 inh 61.5*, proCasp7 act -9.9, Apaf-1 inh conf 37.4 and Rh110 interf inh 1.4.
Screening CC1=NN(c2ccc(Cl)cc2)C(=O)C1C(c1ccccc1O)c1c(C)[nH]n(-c2ccc(Cl)cc2)c1=O (configuration not stated) returned ZTA DNA inh -17.6, proCasp3 act 5.5, Apaf-1 inh 97.2*, EBNA-1 inhibitor -10.9, GSTO1 counter 72.2*, proCasp7 act 0.1, Apaf-1 inh conf 42.1*, Rh110 interf inh 3.5 and Fluor interf inh >100.
`COc1cc(OC)c2c(-c3cccc(-c4ccc(CO)cc4)c3)cc(=O)oc2c1` gave proCasp3 act 6.9, Apaf-1 inh 42.3*, proCasp7 act -10.0, Apaf-1 inh conf 36.1 and Rh110 interf inh 2.5.
CCN1CCN(c2ccc(S(=O)(=O)N3CCCCC3)cc2NC(=O)COc2ccc(Cl)c(C)c2)CC1 was read as ZTA DNA inh 7.5, proCasp3 act -0.7, Apaf-1 inh 44.7*, EBNA-1 inhibitor -1.5, GSTO1 counter -7.9, proCasp7 act 7.2, Apaf-1 inh conf 11.1 and Rh110 interf inh 3.6.
COc1ccc(C(CNC(=O)c2cccc(S(=O)(=O)N(C)c3ccccc3)c2)N2CCCC2)cc1 (configuration not stated) was read as ZTA DNA inh -5.5, proCasp3 act -1.3, Apaf-1 inh 43.5*, proCasp7 act -9.3, Apaf-1 inh conf 19.2 and Rh110 interf inh 6.8.
For Cc1c(Cl)cccc1N=C1SCCN1C(=O)CN1C(=O)NC2(CCCC2)C1=O the results were ZTA DNA inh 5.2, proCasp3 act 1.0, Apaf-1 inh 40.4*, EBNA-1 inhibitor 9.0, GSTO1 counter -2.6, proCasp7 act 9.1, Apaf-1 inh conf 17.1 and Rh110 interf inh -3.1.
`COc1cccc(SCc2noc(C(=O)NC(C)C)c2C(=O)NC(C)C)c1` gave ZTA DNA inh 3.9, proCasp3 act 13.7, Apaf-1 inh -3.1, EBNA-1 inhibitor 6.6, GSTO1 counter 5.8 and proCasp7 act 3.7.
Screening CN(C(=O)COC(=O)CCC(=O)c1ccc(Cl)cc1)c1c(N)n(Cc2ccccc2)c(=O)[nH]c1=O returned ZTA DNA inh -0.3, proCasp3 act 7.7, Apaf-1 inh 10.9, EBNA-1 inhibitor -0.8, GSTO1 counter 1.3 and proCasp7 act -4.3.
`COc1ccc2[nH]c3c(c2c1)CCN1C(=O)C(CC(=O)NCCc2ccccn2)C[C@H](C(=O)N(C(C)C)C(C)C)[C@@]31C` (some centres not stated) gave proCasp3 act 2.8, Apaf-1 inh 13.7 and proCasp7 act 6.2.
CN1CCc2nc(SCC(=O)Nc3ccc(OC(F)(F)F)cc3)c(C#N)c(-c3cccs3)c2C1 was read as ZTA DNA inh -10.4, proCasp3 act -8.8, Apaf-1 inh 23.2, EBNA-1 inhibitor -11.6, GSTO1 counter -7.2 and proCasp7 act -10.7.
`CC1=NN(c2ccccc2)C(=O)C1N=Nc1ccc(C)cc1` (configuration not stated) gave ZTA DNA inh 1.8, proCasp3 act 5.1, Apaf-1 inh -9.2, EBNA-1 inhibitor 3.2, GSTO1 counter 2.0 and proCasp7 act -1.2.
For COc1ccc(OC)c(Nc2nnc(C)c(=O)[nH]2)c1 the results were ZTA DNA inh -10.4, proCasp3 act 7.5, Apaf-1 inh 5.9, EBNA-1 inhibitor -9.1, GSTO1 counter 3.3 and proCasp7 act 4.7.
Screening Cc1nc2ccccc2c(=O)n1CCc1ccc(O)cc1 returned ZTA DNA inh -6.5, proCasp3 act 7.2, Apaf-1 inh -2.2, EBNA-1 inhibitor 11.5, GSTO1 counter -3.3 and proCasp7 act 2.5.
Screening CCC(C)(C)c1ccc(OCCCC[n+]2cccc(C)c2C)c(C(C)(C)CC)c1 returned ZTA DNA inh 18.7, proCasp3 act -2.1, Apaf-1 inh 68.8*, EBNA-1 inhibitor -5.7, GSTO1 counter -3.5, proCasp7 act -2.7, Apaf-1 inh conf 54.0*, Rh110 interf inh 19.4 and Fluor interf inh >100.
`CCC(C)(C)c1ccc(OCCCC[n+]2ccc(C)cc2)c(C(C)(C)CC)c1` gave ZTA DNA inh 0.2, proCasp3 act -1.5, Apaf-1 inh 48.4*, EBNA-1 inhibitor 2.1, GSTO1 counter 3.2, proCasp7 act 2.5, Apaf-1 inh conf 29.4 and Rh110 interf inh 20.5.
Screening CN(CC(=O)NCc1ccccc1)CC(=O)Nc1ccc(Cl)c(C(F)(F)F)c1 returned ZTA DNA inh -1.0, proCasp3 act -0.1, Apaf-1 inh 52.7*, proCasp7 act 1.5, Apaf-1 inh conf 37.2 and Rh110 interf inh 9.2.
Screening CCNc1nc2c(c(=O)[nH]c(=O)n2C)n1CCCc1ccccc1 returned ZTA DNA inh 24.3, proCasp3 act 3.2, Apaf-1 inh -18.1, EBNA-1 inhibitor 8.4, GSTO1 counter 4.5 and proCasp7 act 3.2.
`Cc1nc(NS(=O)(=O)c2ccc(Cl)s2)c2c3c(sc2n1)CCCC3` gave ZTA DNA inh -3.6, proCasp3 act -0.3, Apaf-1 inh 3.2, EBNA-1 inhibitor -11.0, GSTO1 counter -25.2 and proCasp7 act 2.8.
